Source: ChEMBL document CHEMBL2331406, “In vitro activity of scorpiand-like azamacrocycle derivatives in promastigotes and intracellular amastigotes of Leishmania infantum and Leishmania braziliensis” (Eur J Med Chem, 2013)
Active and inactive are the calls of the source. The calls are words filed in the database; no cut-off is given here.

What was measured:
[1] = Inhibition of Escherichia coli Mn-SOD by […] reduction assay
Method in brief: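 Commercial Mn-SOD from Escherichia coli assayed by spectrophotometric NBT-reduction method, in which superoxide reduces NBT.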

Leishmania infantum [2] = test: Antileishmanial activity against promastigote form of Leishmania infantum MCAN/ES/2001/UCM-10 assessed as increase in glycosomes at IC25 concentration after 96 hrs by […] electron microscopic analysis relative to control; format: functional, organism-based
Method in brief: (§1)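 Promastigotes at 5 × 10^5 cells/mL in MTL medium with compound at IC25 for 96 h. Ultrastructure examined by transmission electron microscopy against untreated control parasites.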

[3] = Ratio of compound selectivity index to glucantime selectivity index for amastigote form of Leishmania infantum MCAN/ES/2001/UCM-10 infected in J774.2 cells over mouse J774.2 cells
Method in brief: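 J774.2 macrophages in MEM + 2 mM glutamine + 20% inactivated FCS were infected with stationary-phase promastigotes (10:1) for 24 h at 37 °C, 5% CO2. After washing, compounds were added at […] for 72 h. Amastigote reduction was scored in methanol-fixed, Giemsa-stained preparations; IC50 by regression; triplicates. SI = J774.2 IC50 (72 h flow cytometry)/amastigote IC50; ratio is versus Glucantime SI.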

Leishmania braziliensis [4] = test: Antileishmanial activity against promastigote form of Leishmania braziliensis MHOM/BR/1975/M2904 assessed as change in alanine metabolite production at IC25 concentration after 96 hrs by H1-NMR analysis; format: functional, MHOM/BR/75/M2904
Method in brief: (§2)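 Promastigote cultures, initial 5 × 10^5 cells/mL, given the IC25 of compound; controls left untreated. Incubated 96 h at 28 °C, then centrifuged at 400g for 10 min. Excreted metabolites in the medium identified by 1H NMR spectra and compared with untreated control.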

Leishmania infantum [5] = test: Antileishmanial activity against promastigote form of Leishmania infantum MCAN/ES/2001/UCM-10 assessed as change in acetate metabolite production at IC25 concentration after 96 hrs by H1-NMR analysis; format: functional; method in brief: as §2
[6] = Inhibition of promastigote form Leishmania braziliensis MHOM/BR/1975/M2904 Fe-SOD by NBT reduction assay; parameters: species or system Leishmania braziliensis MHOM/BR/75/M2904
Method in brief: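 Promastigotes sonicated in sucrose/Tris-HCl/EDTA buffer, pH 7.8, and centrifuged. Protein precipitating at 35–85% ammonium sulphate desalted into 20 mM potassium phosphate with 1 mM EDTA, pH 7.8. Protein measured by Bradford. Fe-SOD activity read spectrophotometrically as inhibition of NBT reduction by superoxide, with compounds at 0.1–50. IC50 by linear regression of Kc values; three determinations; Newman-Keuls test vs control homogenate.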

Leishmania braziliensis [7] = test: Antileishmanial activity against promastigote form of Leishmania braziliensis MHOM/BR/1975/M2904 assessed as ethanol metabolite production at IC25 concentration after 96 hrs by H1-NMR analysis; format: functional, MHOM/BR/75/M2904; method in brief: as §2
Leishmania braziliensis [8] = test: Antileishmanial activity against promastigote form of Leishmania braziliensis MHOM/BR/1975/M2904 assessed as empty cytoplasmic at IC25 concentration after 96 hrs by MET microscopic analysis; format: functional; conditions: MHOM/BR/75/M2904; method in brief: as §1
[9] = Selectivity index, ratio of IC50 for mouse J774.2 cells to IC50 for axenic amastigote form of Leishmania braziliensis MHOM/BR/1975/M2904; format: toxicity; conditions: J774.2 cells, read-out: Ratio IC50
Method in brief: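 Axenic amastigotes obtained by 3-day promastigote transformation in supplemented M199 + 10% heat-inactivated FCS, pH 5.4, 37 °C. […] Host toxicity: J774.2, 72 h, PI/FDA flow cytometry. SI = macrophage IC50/axenic amastigote IC50; ratio is compound SI over Glucantime SI.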

[10] = target: Superoxide dismutase [Mn] (Escherichia coli) (UniProt P00448); test: Inhibition of Escherichia coli Mn-SOD by NBT reduction assay
Leishmania braziliensis [11] = test: Antileishmanial activity against promastigote form of Leishmania braziliensis MHOM/BR/1975/M2904 assessed as change in succinate metabolite production at IC25 concentration after 96 hrs by H1-NMR analysis; format: functional, MHOM/BR/75/M2904; method in brief: as §2
[12] = Ratio of compound selectivity index to glucantime selectivity index for promastigote form of Leishmania infantum MCAN/ES/2001/UCM-10 over mouse J774.2 cells
Method in brief: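 J774.2 toxicity: 72 h at the same concentrations, viability by flow cytometry with propidium iodide/fluorescein diacetate; IC50 by linear regression. SI = macrophage IC50/parasite IC50; ratio is compound SI over Glucantime SI.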

Leishmania infantum [13] = test: Antileishmanial activity against axenic amastigote form of Leishmania infantum MCAN/ES/2001/UCM-10 after 72 hrs by haemocytometric analysis; format: functional, organism-based; conditions: Leishmania infantum, MCAN/ES/2001/UCM-10, 72 h
Method in brief: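 Axenic amastigotes made by culturing promastigotes 3 days at 37 °C in M199 with 10% heat-inactivated FCS plus organic acids, amino acids, sucrose, bicarbonate, MES, haemin and gentamicin, pH 5.4. Compound effect counted in a Neubauer haemocytometer chamber. IC50 by linear regression of Kc values at 1, 10, 25, 50 and 100.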

Leishmania infantum [14] = test: Antileishmanial activity against promastigote form of Leishmania infantum MCAN/ES/2001/UCM-10 infected in J774.2 cells assessed as inhibition of infection in host cells at IC25 concentration incubated for 12 hrs followed by compound washout measured after 48 hrs by microscopic analysis; format: functional
Method in brief: (§3)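 J774.2 cells seeded at 1 × 10^4 cells/well on coverslips and cultured 2 days. Infected with promastigotes at 10:1 with drug at IC25 added immediately, for 12 h at 37 °C in 5% CO2. Parasites and drug washed out, then grown 10 days with washing and fresh medium every 48 h. On methanol-fixed, Giemsa-stained slides, % infected cells and amastigotes per infected cell scored from more than 200 host cells. Three determinations.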

Leishmania infantum [15] = test: Antileishmanial activity against promastigote form of Leishmania infantum MCAN/ES/2001/UCM-10 assessed as change in succinate metabolite production at IC25 concentration after 96 hrs by H1-NMR analysis; format: functional; method in brief: as §2
[16] = Selectivity index, ratio of IC50 for mouse J774.2 cells to IC50 for promastigote form of Leishmania braziliensis MHOM/BR/1975/M2904; format: toxicity; conditions: J774.2 cells, read-out: Ratio IC50
Leishmania braziliensis [17] = test: Antileishmanial activity against promastigote form of Leishmania braziliensis MHOM/BR/1975/M2904 assessed as mortality at IC25 concentration after 96 hrs by MET microscopic analysis; format: functional; conditions: MHOM/BR/75/M2904; method in brief: as §1
Leishmania infantum [18] = test: Antileishmanial activity against promastigote form of Leishmania infantum MCAN/ES/2001/UCM-10 assessed as ethanol metabolite production at IC25 concentration after 96 hrs by H1-NMR analysis; format: functional; method in brief: as §2
Leishmania infantum [19] = test: Antileishmanial activity against promastigote form of Leishmania infantum MCAN/ES/2001/UCM-10 infected in J774.2 cells assessed as inhibition of number of amastigotes per host cell at IC25 concentration incubated for 12 hrs followed by compound washout measured after 48 hrs by microscopic analysis; format: functional; method in brief: as §3
[20] = Ratio of compound selectivity index to glucantime selectivity index for promastigote form of Leishmania braziliensis MHOM/BR/1975/M2904 over mouse J774.2 cells
Leishmania infantum [21] = test: Antileishmanial activity against promastigote form of Leishmania infantum MCAN/ES/2001/UCM-10 assessed as change in lactate metabolite production at IC25 concentration after 96 hrs by H1-NMR analysis; format: functional; method in brief: as §2

Superoxide dismutase [Mn] (Escherichia coli), sequence (P00448 whole entry, looked up): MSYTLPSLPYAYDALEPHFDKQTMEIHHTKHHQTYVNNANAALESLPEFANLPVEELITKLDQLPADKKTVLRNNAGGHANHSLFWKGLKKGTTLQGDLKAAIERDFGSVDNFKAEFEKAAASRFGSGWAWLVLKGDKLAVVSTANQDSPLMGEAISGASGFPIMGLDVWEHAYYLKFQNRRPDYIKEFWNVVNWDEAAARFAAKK

Row | Structure (SMILES) | IC50 [1] | Activity (Leishmania infantum [2]) | Ratio [3] | Activity (Leishmania braziliensis [4]) | Activity (Leishmania infantum [5]) | IC50 [6] | Activity (Leishmania braziliensis [7]) | Activity (Leishmania braziliensis [8]) | selectivity ratio [9] | IC50 [10] | Activity (Leishmania braziliensis [11]) | Ratio [12] | IC50 (Leishmania infantum [13]) | inhibition (INH) (Leishmania infantum [14]) | Activity (Leishmania infantum [15]) | selectivity ratio [16] | Activity (Leishmania braziliensis [17]) | Activity (Leishmania infantum [18]) | inhibition (INH) (Leishmania infantum [19]) | Ratio [20] | further results
1 | Cl.c1cc2nc(c1)CNCCN(CCNCc1cccc3ccccc13)CCNC2 | 408 µM | Active | 42 | 0% | -6% | 16.6 µM | -6% | Active | 14.7 | 408 µM | 2% | 23 | 28.1 µM | 74% | -3% | 29.7 | Active | 110% | 71% | 49 | Activity (Leishmania infantum [21]): -44%
2 | Br.NCCN1CCNCc2cccc(n2)CNCC1 | 381 µM |  | 18 | 5% |  | 15.1 µM | 6% | Active | 14.5 | 381 µM | 22% | 15 | 29.2 µM |  |  | 19.6 | Active |  |  | 30 | 
3 | Cl.c1ccc(CNCCN2CCNCc3cccc(n3)CNCC2)nc1 | 178 µM | Active | 26 | 8% | -19% | 1.3 µM | -71% | Active | 15.9 | 179 µM | -78% | 20 | 25.4 µM | 77% | -59% | 22.5 | Active | 10% | 67% | 37 | Activity (Leishmania infantum [21]): 13%
4 | Cl.c1cncc(CNCCN2CCNCc3cccc(n3)CNCC2)c1 | 641 µM | Active | 149 | 10% | 1% | 9 µM | -59% | Active | 19.6 | 641 µM | -47% | 31 | 15.9 µM | 84% | -36% | 20.3 | Active | 28% | 77% | 34 | Activity (Leishmania infantum [21]): -38%
